Measurements pooled from the literature.
Each line is one published result; the experiments were not run side by side.
Target: Mitogen-activated protein kinase kinase kinase 2 (MAP3K2, Homo sapiens, UniProt Q9Y2U5)
Residues used in one study (Q9Y2U5 1-619): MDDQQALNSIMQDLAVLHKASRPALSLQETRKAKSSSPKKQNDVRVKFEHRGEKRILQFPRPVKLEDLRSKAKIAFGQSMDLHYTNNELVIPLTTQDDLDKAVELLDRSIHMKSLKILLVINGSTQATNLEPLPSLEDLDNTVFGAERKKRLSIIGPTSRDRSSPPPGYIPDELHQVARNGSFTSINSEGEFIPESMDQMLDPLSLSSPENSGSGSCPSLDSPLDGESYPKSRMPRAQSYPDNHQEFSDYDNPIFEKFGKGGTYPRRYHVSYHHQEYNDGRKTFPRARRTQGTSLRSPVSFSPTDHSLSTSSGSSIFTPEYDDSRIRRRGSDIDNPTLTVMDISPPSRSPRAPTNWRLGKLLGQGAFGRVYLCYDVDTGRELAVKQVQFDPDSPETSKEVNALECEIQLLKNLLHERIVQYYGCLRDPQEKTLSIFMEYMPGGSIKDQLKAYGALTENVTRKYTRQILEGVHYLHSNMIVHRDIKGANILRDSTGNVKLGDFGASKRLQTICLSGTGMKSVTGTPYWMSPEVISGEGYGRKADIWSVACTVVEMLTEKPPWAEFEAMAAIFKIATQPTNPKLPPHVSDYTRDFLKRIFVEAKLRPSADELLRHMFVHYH

| SMILES | effect on | method | tested at | remaining binding [%] |
| --- | --- | --- | --- | --- |
| O=C(NCCCN1CCOCC1)c1ccc(Nc2nccc(-c3cc4ccccc4s3)n2)cc1 | binding | competition with immobilised ligand | 1 µM | 24 |
| N[C@@H]1CCN(c2nccc(-c3cnn4ncccc34)n2)C1 | binding | – | 1 µM | 100 |
| Cc1c(NC(=O)c2cc(C(N)=O)nc3cc(F)ccc23)c(C(F)(F)F)nn1Cc1ccc(C(C)(C)C)cc1 | cell-free assay | competition with immobilised ligand | 1 µM | 100 |
| O=C(NCCCN1CCOCC1)c1ccc(Nc2ncc(Cl)c(-c3ccc(Cl)s3)n2)cc1 | binding | competition with immobilised ligand | 1 µM | 2.3 |
| CCC(=N\O)/C(C)=C/c1ccc(F)cc1 | cell-free assay | competition with immobilised ligand | 1 µM | 85 |
| Nc1ncc2c(n1)-c1c([nH]c3ccc(C#CC4CC4)cc13)CCCC2 | binding | competition with immobilised ligand | 1 µM | 85 |
| CCCCN(CCCC)C(=O)CN1C[C@@H](c2cc(OC)c3c(c2)OCO3)[C@H](C(=O)O)[C@H]1CC(C)(C)CCC | cell-free assay | competition with immobilised ligand | 1 µM | 84.6 |
| O=C(NCC1CCOCC1)c1n[nH]cc1NC(=O)c1c(F)cccc1F | binding | competition with immobilised ligand | 1 µM | 73 |
| CC1CCCN1c1nccc(-c2cnn3ncccc23)n1 (stereo not drawn) | binding | – | 1 µM | 98 |
| C=CC(=O)N1CCC(C(=O)NCC(=O)N2CCN(c3nc(-c4cnc(N)nc4C(F)F)nc(N4CCOCC4)n3)CC2)CC1 | binding | competition with immobilised ligand | 1 µM | 69 |
| c1cncc(-c2cccc(Nc3nccc(NC4CCCCC4)n3)c2)c1 | binding | competition with immobilised ligand | 10 µM | 48 |
| CN(C)CC#Cc1ccc(OCCCc2sc(N3CCc4cccc(C(=O)Nc5nc6ccccc6s5)c4C3)nc2C(=O)O)c(F)c1 | cell-free assay | competition with immobilised ligand | 1 µM | 75 |
| C[C@H]1CCN(c2nccc(-c3cnn4ncccc34)n2)C1 | binding | – | 1 µM | 81 |
| c1ccc(N2CCN(Cc3nc4ccccc4[nH]3)CC2)nc1 | binding | competition with immobilised ligand | 1 µM | 100 |
| CCN1CCN(Cc2ccc(C(=O)Nc3ccc(C)c(Oc4ccc5c(c4)CC(=O)N5)c3)cc2C(F)(F)F)CC1 | binding | competition with immobilised ligand | 1 µM | 100 |
| c1cnn2ncc(-c3ccnc(N4CCC45COC5)n3)c2c1 | binding | – | 1 µM | 58 |
| COc1cnc(Nc2cccc(S(N)(=O)=O)c2)nc1N1CCN(c2ccccc2)CC1 | binding | competition with immobilised ligand | 1 µM | 68 |
| CN(C)c1nccc(-c2cnc3ncccn23)n1 | binding | – | 1 µM | 73 |
| O=C(Nc1cccnn1)N1CCC(=Cc2cccc(Oc3ccc(C(F)(F)F)cn3)c2)CC1 | cell-free assay | competition with immobilised ligand | 1 µM | 100 |
| CN(CCCC(F)(F)F)c1nccc(-c2cnn3ncccc23)n1 | binding | – | 1 µM | 96 |
| O=C(c1ccc(Nc2ncc(Cl)c(-c3cc4ccccc4s3)n2)cc1)N1CCC(N2CCCC2)CC1 | binding | competition with immobilised ligand | 1 µM | 20 |
